Experimental data from ChEMBL document CHEMBL4308845, “Allosteric Activation of Striatal-Enriched Protein Tyrosine Phosphatase (STEP, PTPN5) by a Fragment-like Molecule” (J Med Chem, 2019).
Active and inactive are the calls of the source. The calls are words filed in the database; no cut-off is given here.

Tests used:
Homo sapiens = species on record: Homo sapiens; assay: Activation of human STEP46 (197 to 565 residues) expressed in Escherichia coli BL21(DE3) at 500 uM using biotin-pFyn peptide substrate after 60 mins by AlphaLISA assay relative to control
Summary of the method: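 STEP46 (50 nM final) with biotinylated pFyn peptide (20 nM final) and compound in 1% DMSO, 60 min at room temperature in the dark. Detection by anti non-phospho Src/Tyr416 antibody in stop buffer containing 10 μM orthovanadate, plus protein A acceptor and streptavidin donor beads, 15 min each. % CTL computed against enzyme (100%) and no-enzyme (0%) controls.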

[1] = target: T1, Tyrosine-protein phosphatase non-receptor type 5 (Mus musculus) (UniProt P54830); assay: Activation of mouse STEP PTP domain (244 to 539 residues) expressed in Escherichia coli BL21(DE3) at 500 uM using biotin-pFyn peptide substrate after 60 mins by AlphaLISA assay
T1 sequence (whole entry): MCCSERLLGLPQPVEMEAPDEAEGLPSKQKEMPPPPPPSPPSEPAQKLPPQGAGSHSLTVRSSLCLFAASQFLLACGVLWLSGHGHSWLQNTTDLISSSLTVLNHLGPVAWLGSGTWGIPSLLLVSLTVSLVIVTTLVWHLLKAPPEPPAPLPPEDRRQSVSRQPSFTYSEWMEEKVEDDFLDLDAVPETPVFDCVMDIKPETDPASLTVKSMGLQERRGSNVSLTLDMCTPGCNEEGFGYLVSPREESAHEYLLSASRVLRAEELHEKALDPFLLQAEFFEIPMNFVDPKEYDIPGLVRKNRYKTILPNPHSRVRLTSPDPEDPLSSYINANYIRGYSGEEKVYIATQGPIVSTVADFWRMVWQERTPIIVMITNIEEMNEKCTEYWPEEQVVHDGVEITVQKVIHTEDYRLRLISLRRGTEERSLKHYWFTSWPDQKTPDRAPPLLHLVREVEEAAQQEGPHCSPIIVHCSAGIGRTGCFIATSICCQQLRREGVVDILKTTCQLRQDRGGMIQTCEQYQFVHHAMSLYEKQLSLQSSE

- Activity (Homo sapiens): 56%
- Activity [1]: Active
Structure (SMILES): N=C(N)Nc1cc(C2CCNCC2)cc(C(F)(F)F)c1
